Source: ChEMBL document CHEMBL3526127, “Absorption, elimination, and metabolism of CS-1036, a novel α-amylase inhibitor in rats and monkeys, and the relationship between gastrointestinal distribution and suppression of glucose absorption” (Drug Metab Dispos, 2013)

Experiments:
Settings in all cases: in vivo
[1] = Half life in F344 rat at 3 mg/kg, po administered as single dose by LC-MS/MS method; assay type: ADME, organism-based; design: dose 3 mg/kg, route oral
In short: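 Male F344 rats (146–185 g) and male cynomolgus monkeys (3.48–4.29 kg), n = 4 each, fasted overnight, received single iv or oral doses of 0.3, 1.0, 3.0 or 10.0 mg/kg. Monkeys had 2-week washouts between doses. Plasma was sampled to 48 h and assayed by LC-MS/MS with deuterated internal standard. Noncompartmental analysis: tmax observed; t1/2 by regression on ≥3 terminal log points; Vss = dose·AUMC/(AUC0–inf)²; Foral = oral/iv AUC0–inf at the same dose.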

Rattus norvegicus [2] = test: Total drug excretion in F344 rat at 1 mg/kg, po administered as single dose after 0 to 168 hrs by scintillation counting method; assay type: ADME, organism-based; design: dose 1 mg/kg, route oral
In short: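 Fasted F344 rats (n = 4) received [14C]-labelled drug at 1 mg/kg (41.9 µCi/kg), iv via tail vein or oral. They were housed in metabolic cages. Urine and feces were collected to 168 h, and expired CO2 was trapped in 2-aminoethanol/2-methoxyethanol to 48 h. Radioactivity was counted by liquid scintillation, feces after homogenization. Results are % of dose.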

Rattus norvegicus [3] = test: Total drug excretion in bile duct cannulated F344 rat at 1 mg/kg, po administered as single dose after 0 to 48 hrs by scintillation counting method; assay type: ADME, organism-based; design: dose 1 mg/kg, route oral
In short: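 Under ether anesthesia, the common bile duct of fasted F344 rats was cannulated. After recovery, rats received 1 mg/kg (41.9 µCi/kg) of the 14C-labelled compound iv or by oral gavage (n = 4). They were kept in Bollman cages, and bile was collected at 0–6, 6–24, 24–30 and 30–48 h at 4°C. Radioactivity was measured by liquid scintillation counting as % of dose.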

[4] = Drug distribution in F344 rat cecum at 1 mg/kg, po administered as single dose after 4 hrs by scintillation counting method; assay type: ADME, organism-based, Caecum; design: dose 1 mg/kg, route oral
In short: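 [14C]-labelled drug (1 mg/kg, 42.4 µCi/kg) was given orally to fasted F344 rats (148–168 g, n = 3). Contents of stomach, duodenum+jejunum, ileum and cecum were washed out with water at 0.5–8 h, homogenized, solubilized and counted by liquid scintillation. Results are % of dose, mean ± S.D.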

Cynomolgus monkey = test: Total drug excretion in cynomolgus monkey at 3 mg/kg, po administered as single dose after 0 to 48 hrs by scintillation counting method; assay type: ADME, organism-based, Macaca fascicularis; design: dose 3 mg/kg, route oral
In short: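 Fasted male cynomolgus monkeys (n = 4) were dosed with 14C-labelled drug at 3 mg/kg, iv via saphenous vein (191 µCi/kg) or orally by stomach catheter (156.5 µCi/kg). Urine, feces and cage-wash water were collected to 336 h. Radioactivity was measured by liquid scintillation counting, with feces homogenized in water, and expressed as % of dose.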

## C[C@H]1O[C@@H](O[C@H]2[C@H](O)[C@@H](O)[C@@H](O[C@H]3[C@H](O)CN[C@@H]3CO)O[C@@H]2CO)[C@H](O)[C@@H](O)[C@@H]1O
[1]
  half-life: 4.16 h

## C[C@H]1O[C@@H](O[C@H]2[C@H](O)[C@@H](O)[C@@H](O[14C@H]3[14C@H](O)[14CH2]N[14C@@H]3[14CH2]O)O[C@@H]2CO)[C@H](O)[C@@H](O)[C@@H]1O
Rattus norvegicus [2]
  Drug excretion: 97.94%
Rattus norvegicus [3]
  Drug excretion: 0.59%
[4]
  Drug uptake: 49.4%
Cynomolgus monkey
  Drug excretion: 83.8%
